Calls of active or inactive are those of the source. The calls are words filed in the database; no cut-off is given here.

Experiment [1] addresses Phosphorylase b kinase gamma catalytic chain, skeletal muscle/heart isoform (Homo sapiens) (UniProt Q16816). In words: Inhibition of recombinant human N-terminal GST-tagged PHKgamma1 (2 to 297 residues) expressed in Escherichia coli assessed as remaining activity at 10 uM using phosphorylase b peptide as substrate incubated for 30 mins in presence of [gamma-33P]ATP by filter binding method relative to control. A digest of the protocol:
(§1)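 Incubation was 30 min at room temperature (21 °C) under conditions linear with time and enzyme amount. Activity is reported as percent of control lacking compound, triplicate mean ± S.D.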

Experiment [2] addresses MAP kinase-activated protein kinase 2 (Homo sapiens) (UniProt P49137). In words: Inhibition of recombinant human N-terminal GST/C-terminal Myc-tagged MAPKAPK2 (46 to 400 residues) expressed in Escherichia coli assessed as remaining activity at 1 uM using KKLNRTLSVA as substrate incubated for 30 mins in presence of [gamma-33P]ATP by filter binding method relative to control. A digest of the protocol: (§2)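 Incubations ran robotically for 30 min at room temperature (21 °C) under linear conditions. Results are percent activity remaining versus controls without compound, as the mean of triplicates ± S.D.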

The target in experiment [3] is Insulin-like growth factor 1 receptor (Homo sapiens) (UniProt P08069). In words: Inhibition of recombinant human N-terminal His6-tagged IGF1R (954 to 1367 residues) expressed in baculovirus infected Sf21 cells assessed as remaining activity at 1 uM using KKKSPGEYVNIEFG as substrate incubated for 30 mins in presence of [gamma-33P]ATP by filter binding method relative to control. A digest of the protocol:
(§3)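 Radiometric kinase panel run robotically at room temperature (21 °C) for 30 min, linear in time and enzyme. […] Activity is expressed as percent of control without compound, from triplicate determinations ± S.D.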

Experiment [4] addresses Serine/threonine-protein kinase PAK 5 (Homo sapiens) (UniProt Q9P286). Nature of the experiment: Inhibition of recombinant human N-terminal GST-tagged PAK5 (2 to 719 residues) expressed in Escherichia coli assessed as remaining activity at 10 uM using RRRLSFAEPG as substrate incubated for 30 mins in presence of [gamma-33P]ATP by filter binding method relative to control. A digest of the protocol:
(§4)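 Panel assays were run for 30 min at 21 °C, within the linear range for time and enzyme. […] Results are percent activity remaining relative to compound-free control, averaged from triplicate ± S.D.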

In experiment [5] the target is Serine/threonine-protein kinase 26 (Homo sapiens) (UniProt Q9P289). In words: Inhibition of recombinant human N-terminal His6-tagged MST4 (1 to 416 residues) expressed in baculovirus infected Sf21 cells assessed as remaining activity at 1 uM using MBP as substrate incubated for 30 mins in presence of [gamma-33P]ATP by filter binding method relative to control.
Chain of Serine/threonine-protein kinase 26 (Homo sapiens) (Q9P289 2-416 limits assumed): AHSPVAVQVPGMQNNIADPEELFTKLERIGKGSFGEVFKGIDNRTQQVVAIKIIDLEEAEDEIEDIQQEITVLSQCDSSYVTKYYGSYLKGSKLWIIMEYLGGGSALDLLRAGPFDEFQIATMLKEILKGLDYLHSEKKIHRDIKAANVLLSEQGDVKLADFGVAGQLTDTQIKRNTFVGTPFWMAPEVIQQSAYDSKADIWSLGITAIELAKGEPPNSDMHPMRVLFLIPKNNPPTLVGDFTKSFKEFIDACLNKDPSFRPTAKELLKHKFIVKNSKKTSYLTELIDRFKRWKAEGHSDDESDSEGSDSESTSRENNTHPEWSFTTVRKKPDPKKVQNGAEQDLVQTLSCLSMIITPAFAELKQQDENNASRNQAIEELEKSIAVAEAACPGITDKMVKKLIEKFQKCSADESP
The target in experiment [6] is Mitogen-activated protein kinase 9 (Homo sapiens) (UniProt P45984). In words: Inhibition of recombinant human N-terminal His6-tagged JNK2alpha2 (1 to 424 residues) expressed in baculovirus infected Sf21 cells assessed as remaining activity at 10 uM using ATF2 as substrate incubated for 30 mins in presence of [gamma-33P]ATP by filter binding method relative to control.

Experiment [7] concerns the target Homeodomain-interacting protein kinase 2 (Homo sapiens) (UniProt Q9H2X6). In words: Inhibition of recombinant human N-terminal GST-tagged HIPK2 (165 to 564 residues) expressed in Escherichia coli assessed as remaining activity at 1 uM using MBP as substrate incubated for 30 mins in presence of [gamma-33P]ATP by filter binding method relative to control. A digest of the protocol:
as §3

The target in experiment [8] is MAP/microtubule affinity-regulating kinase 3 (Homo sapiens) (UniProt P27448). Nature of the experiment: Inhibition of recombinant human N-terminal His6-tagged MARK3 (2 to 729 residues) expressed in baculovirus infected Sf21 cells assessed as remaining activity at 1 uM using CHKtide as substrate incubated for 30 mins in presence of [gamma-33P]ATP by filter binding method relative to control.
Chain of MAP/microtubule affinity-regulating kinase 3 (Homo sapiens) (P27448 whole entry, looked up, the tested form may be a part): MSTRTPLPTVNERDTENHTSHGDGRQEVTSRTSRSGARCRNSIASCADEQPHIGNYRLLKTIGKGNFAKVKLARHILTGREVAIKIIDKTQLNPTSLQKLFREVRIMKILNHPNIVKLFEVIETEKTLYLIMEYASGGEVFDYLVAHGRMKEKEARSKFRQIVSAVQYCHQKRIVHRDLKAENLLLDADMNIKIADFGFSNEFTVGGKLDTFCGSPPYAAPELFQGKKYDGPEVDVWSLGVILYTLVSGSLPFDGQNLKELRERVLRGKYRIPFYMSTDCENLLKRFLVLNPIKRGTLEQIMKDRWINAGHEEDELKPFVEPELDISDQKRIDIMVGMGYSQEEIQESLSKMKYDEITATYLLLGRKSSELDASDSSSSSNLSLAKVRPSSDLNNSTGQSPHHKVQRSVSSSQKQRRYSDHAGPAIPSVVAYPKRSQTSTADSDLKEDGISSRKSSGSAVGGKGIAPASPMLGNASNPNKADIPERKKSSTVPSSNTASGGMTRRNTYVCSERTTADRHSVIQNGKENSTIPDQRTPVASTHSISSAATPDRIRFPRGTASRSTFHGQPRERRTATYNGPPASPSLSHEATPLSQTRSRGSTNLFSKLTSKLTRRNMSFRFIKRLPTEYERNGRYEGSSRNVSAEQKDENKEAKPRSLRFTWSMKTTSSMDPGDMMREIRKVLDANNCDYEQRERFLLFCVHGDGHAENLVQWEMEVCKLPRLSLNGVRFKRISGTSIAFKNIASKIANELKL

Experiment [9] deals with SRSF protein kinase 1 (Homo sapiens) (UniProt Q96SB4). Nature of the experiment: Inhibition of recombinant human N-terminal GST-tagged SRPK1 (2 to 654 residues) expressed in Escherichia coli assessed as remaining activity at 1 uM using RSRSRSRSRSRSRSR as substrate incubated for 30 mins in presence of [gamma-33P]ATP by filter binding assay relative to control. A digest of the protocol:
as §1

In experiment [10] the target is T1, mTORC1 (Homo sapiens) (UniProt P42345+Q8N122+Q9BVC4). The following applies: HEK293, dose 30-1000 nM, time 30.0 min.
In experiment [11] the test system is Serine/threonine-protein kinase Sgk1 (Homo sapiens), O00141 [S422D]. In words: Inhibition of recombinant human His6-tagged SGK1 S422D mutant (60 to 431 residues) expressed in baculovirus infected Sf21 cells assessed as remaining activity at 1 uM using GRPRTSSFAEGKK as substrate incubated for 30 mins in presence of [gamma-33P]ATP by filter binding method relative to control. A digest of the protocol:
as §2

For another experiment, the target named is mTORC2 (Homo sapiens) (UniProt P42345+Q6R327+Q9BVC4+Q9BPZ7). The following applies: HEK293, dose 30-1000 nM, time 30.0 min.
Experiment [12] concerns the target MAP kinase-interacting serine/threonine-protein kinase 2 (Homo sapiens) (UniProt Q9HBH9). In words: Inhibition of recombinant human N-terminal GST/C-terminal His6-tagged MNK2alpha (2 to 465 residues) expressed in Escherichia coli assessed as remaining activity at 1 uM using eIF4E as substrate incubated for 30 mins in presence of [gamma-33P]ATP by filter binding method relative to control.

The target of experiment [13] is Serine/threonine-protein kinase PAK 6 (Homo sapiens) (UniProt Q9NQU5). In words: Inhibition of recombinant human N-terminal GST-tagged PAK6 (2 to 681 residues) expressed in Escherichia coli assessed as remaining activity at 1 uM using RRRLSFAEPG as substrate incubated for 30 mins in presence of [gamma-33P]ATP by filter binding method relative to control. A digest of the protocol: as §4

Experiment [14] addresses T1, mTORC1 (Homo sapiens). The following applies: HEK293, dose 30.0 nM, time 30.0 min.
Experiment [15] addresses AMPK alpha1/beta2/gamma1 (Homo sapiens) (UniProt O43741+P54619+Q13131). Nature of the experiment: Inhibition of recombinant N-terminal His6-tagged human AMPKalpha1 (11 to 559 residues)/AMPKbeta2 (1 to 272 residues)/AMPKgamma1 (1 to 331 residues) expressed in baculovirus infected Sf21 cells assessed as remaining activity at 10 uM using SAMS as substrate incubated for 30 mins in presence of [gamma-33P]ATP by filter binding method relative to control. A digest of the protocol: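 Run robotically for 30 min at 21 °C under linear conditions. Compound at 1 or 10 µM. Percentage activity remaining versus control without compound, triplicate mean ± S.D.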

In experiment [16] the test system is Serine/threonine-protein kinase Sgk1 (Homo sapiens), O00141 [S422D]. Nature of the experiment: Inhibition of recombinant human His6-tagged SGK1 S422D mutant (60 to 431 residues) expressed in baculovirus infected Sf21 cells assessed as remaining activity at 10 uM using GRPRTSSFAEGKK as substrate incubated for 30 mins in presence of [gamma-33P]ATP by filter binding method relative to control. A digest of the protocol: as §2
Chain of Serine/threonine-protein kinase Sgk1 (Homo sapiens), O00141 [S422D] (O00141 whole entry S422D, the tested form may be a part): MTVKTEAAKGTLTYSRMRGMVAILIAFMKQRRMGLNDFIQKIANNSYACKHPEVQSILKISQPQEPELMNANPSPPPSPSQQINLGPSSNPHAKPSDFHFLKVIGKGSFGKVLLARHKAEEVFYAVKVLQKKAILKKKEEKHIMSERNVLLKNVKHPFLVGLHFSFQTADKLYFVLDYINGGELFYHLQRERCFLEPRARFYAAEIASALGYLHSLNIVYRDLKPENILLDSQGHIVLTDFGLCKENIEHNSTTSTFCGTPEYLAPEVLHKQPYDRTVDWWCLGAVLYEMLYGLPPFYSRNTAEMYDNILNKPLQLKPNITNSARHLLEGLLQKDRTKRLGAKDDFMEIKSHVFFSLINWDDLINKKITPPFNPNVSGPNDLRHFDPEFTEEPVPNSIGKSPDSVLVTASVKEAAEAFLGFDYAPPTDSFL

Chain of Serine/threonine-protein kinase PAK 5 (Homo sapiens) (Q9P286 whole entry, looked up, the tested form may be a part): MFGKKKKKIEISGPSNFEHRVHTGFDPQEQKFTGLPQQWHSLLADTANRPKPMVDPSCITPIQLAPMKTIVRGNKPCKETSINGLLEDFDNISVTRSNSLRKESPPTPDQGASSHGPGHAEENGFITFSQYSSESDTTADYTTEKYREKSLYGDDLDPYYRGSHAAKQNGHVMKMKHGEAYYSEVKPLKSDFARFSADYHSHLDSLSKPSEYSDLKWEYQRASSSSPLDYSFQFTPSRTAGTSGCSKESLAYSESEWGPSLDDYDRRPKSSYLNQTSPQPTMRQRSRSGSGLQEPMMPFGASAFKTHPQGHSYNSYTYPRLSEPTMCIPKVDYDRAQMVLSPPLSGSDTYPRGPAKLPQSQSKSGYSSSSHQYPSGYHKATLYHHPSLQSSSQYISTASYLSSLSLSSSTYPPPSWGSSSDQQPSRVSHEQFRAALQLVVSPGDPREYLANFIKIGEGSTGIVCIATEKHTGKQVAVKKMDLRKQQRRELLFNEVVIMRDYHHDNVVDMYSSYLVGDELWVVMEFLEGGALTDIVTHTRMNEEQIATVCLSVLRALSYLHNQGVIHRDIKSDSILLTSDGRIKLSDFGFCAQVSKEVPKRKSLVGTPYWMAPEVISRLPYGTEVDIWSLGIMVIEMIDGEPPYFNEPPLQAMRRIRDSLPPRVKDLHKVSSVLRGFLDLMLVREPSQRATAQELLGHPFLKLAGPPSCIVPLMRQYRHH
Chain of SRSF protein kinase 1 (Homo sapiens) (Q96SB4 whole entry, the tested form may be a part): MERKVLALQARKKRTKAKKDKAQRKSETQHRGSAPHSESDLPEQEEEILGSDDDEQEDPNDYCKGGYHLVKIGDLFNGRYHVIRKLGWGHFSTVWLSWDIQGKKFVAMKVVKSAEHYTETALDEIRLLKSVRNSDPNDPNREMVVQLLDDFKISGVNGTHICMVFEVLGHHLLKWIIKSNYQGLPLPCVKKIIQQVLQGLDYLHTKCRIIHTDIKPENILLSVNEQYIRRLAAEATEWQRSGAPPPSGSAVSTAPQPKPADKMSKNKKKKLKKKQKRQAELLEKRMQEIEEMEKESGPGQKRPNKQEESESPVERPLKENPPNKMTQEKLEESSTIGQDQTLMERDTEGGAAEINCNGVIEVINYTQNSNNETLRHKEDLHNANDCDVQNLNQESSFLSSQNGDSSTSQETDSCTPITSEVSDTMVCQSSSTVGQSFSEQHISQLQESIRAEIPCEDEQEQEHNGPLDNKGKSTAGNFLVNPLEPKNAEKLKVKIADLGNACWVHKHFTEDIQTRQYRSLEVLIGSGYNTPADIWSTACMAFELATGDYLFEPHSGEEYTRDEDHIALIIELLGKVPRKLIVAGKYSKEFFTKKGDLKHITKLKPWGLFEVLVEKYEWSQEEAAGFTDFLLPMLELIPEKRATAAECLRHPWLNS
Chain of MAP kinase-activated protein kinase 2 (Homo sapiens) (P49137 whole entry, looked up, the tested form may be a part): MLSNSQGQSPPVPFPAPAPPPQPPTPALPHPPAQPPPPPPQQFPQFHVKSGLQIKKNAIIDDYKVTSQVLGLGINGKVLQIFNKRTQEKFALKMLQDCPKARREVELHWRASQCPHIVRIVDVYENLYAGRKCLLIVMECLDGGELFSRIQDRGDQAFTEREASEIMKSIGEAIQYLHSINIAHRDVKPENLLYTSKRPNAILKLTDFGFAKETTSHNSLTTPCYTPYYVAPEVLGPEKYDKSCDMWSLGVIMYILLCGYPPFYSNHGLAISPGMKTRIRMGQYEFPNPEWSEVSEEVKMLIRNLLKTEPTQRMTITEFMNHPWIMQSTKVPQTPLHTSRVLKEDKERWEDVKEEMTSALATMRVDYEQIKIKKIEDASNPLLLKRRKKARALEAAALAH
Chain of Insulin-like growth factor 1 receptor (Homo sapiens) (P08069 31-736 limits assumed): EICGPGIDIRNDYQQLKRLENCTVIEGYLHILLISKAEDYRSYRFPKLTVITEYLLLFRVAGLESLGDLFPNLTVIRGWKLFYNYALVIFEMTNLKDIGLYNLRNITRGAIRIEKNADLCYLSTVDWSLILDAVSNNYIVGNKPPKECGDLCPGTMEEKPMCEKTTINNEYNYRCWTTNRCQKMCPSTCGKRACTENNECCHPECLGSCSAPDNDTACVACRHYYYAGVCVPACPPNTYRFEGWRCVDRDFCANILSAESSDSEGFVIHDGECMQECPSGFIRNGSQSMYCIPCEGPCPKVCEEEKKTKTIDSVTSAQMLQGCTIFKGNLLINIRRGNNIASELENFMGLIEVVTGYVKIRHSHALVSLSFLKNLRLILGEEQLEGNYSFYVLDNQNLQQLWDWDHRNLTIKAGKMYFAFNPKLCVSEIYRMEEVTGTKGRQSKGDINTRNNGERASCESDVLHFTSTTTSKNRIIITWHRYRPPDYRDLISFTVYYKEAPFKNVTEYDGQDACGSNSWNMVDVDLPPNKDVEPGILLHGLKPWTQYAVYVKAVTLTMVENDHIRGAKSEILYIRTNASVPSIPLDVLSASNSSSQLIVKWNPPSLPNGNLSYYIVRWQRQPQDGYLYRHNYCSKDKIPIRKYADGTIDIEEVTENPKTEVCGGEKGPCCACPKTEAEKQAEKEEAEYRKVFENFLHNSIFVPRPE
Chain of Insulin-like growth factor 1 receptor (Homo sapiens) (P08069 741-1367 limits assumed): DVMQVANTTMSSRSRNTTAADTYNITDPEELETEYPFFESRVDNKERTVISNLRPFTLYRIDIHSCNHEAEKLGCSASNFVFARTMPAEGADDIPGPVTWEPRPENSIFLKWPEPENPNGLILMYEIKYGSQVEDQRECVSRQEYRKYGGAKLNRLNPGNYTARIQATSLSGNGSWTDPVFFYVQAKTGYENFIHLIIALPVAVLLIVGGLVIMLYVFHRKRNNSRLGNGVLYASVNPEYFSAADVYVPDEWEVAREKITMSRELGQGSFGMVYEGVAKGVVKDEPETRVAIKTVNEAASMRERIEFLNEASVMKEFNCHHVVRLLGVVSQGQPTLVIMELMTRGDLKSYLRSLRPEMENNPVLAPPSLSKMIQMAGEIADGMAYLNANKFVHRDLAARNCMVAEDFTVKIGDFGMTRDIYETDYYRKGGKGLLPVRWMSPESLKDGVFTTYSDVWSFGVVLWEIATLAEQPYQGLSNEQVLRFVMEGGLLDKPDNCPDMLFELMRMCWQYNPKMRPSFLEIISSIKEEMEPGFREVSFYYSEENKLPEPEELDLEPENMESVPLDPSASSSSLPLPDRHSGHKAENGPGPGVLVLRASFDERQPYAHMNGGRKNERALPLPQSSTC

`COc1ccc(-c2ccc3c(N4CCOCC4)nc(N4C[C@@H](C)O[C@@H](C)C4)nc3n2)cc1CO` [Ku-0063794]: the Activity in [1] turned out to be 116%; in experiment [2] it was 98%; in experiment [3], 117%; in [4], 81%; in experiment [5], 87%; in [6], 103%. Further, the Activity in [7] is 89%; in [8], 93%; in experiment [9], 101%; in experiment [11] it was 76%; in [12] it was 87%; in experiment [13], 75%. For the same molecule, the Activity in experiment [15] amounted to 106%; in experiment [16], 64%. In addition, the inhibition entry at mTORC1 (Homo sapiens) [10] and at mTORC1 (Homo sapiens) [14] was “Active” throughout. The inhibition entry at mTORC2 (Homo sapiens) is “Dose-Dependent Effect”.

These data come from ChEMBL document CHEMBL5678799 (Biochem J, 2009).
